Data: ChEMBL document CHEMBL3588803, “Design, synthesis and pharmacology of 1,1-bistrifluoromethylcarbinol derivatives as liver X receptor β-selective agonists” (Bioorg Med Chem Lett, 2015)

Experiments:
[1] = Plasma concentration in CE-2 chow diet-fed golden Syrian hamster at 100 mg/kg, po after 8 hrs by HPLC-LC-MS/MS method; assay type: ADME, organism-based, Mesocricetus auratus
Procedure, shortened: (§1)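 Hamsters on chow diet received a single oral dose of 100 mg/kg. Heparin plasma was drawn from a forearm vein at 0.5, 1, 2, 3, 4, 6, 8, 10 and 24 h after dosing. Concentrations of parent drug and its carboxylic acid metabolite were measured in plasma.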

[2] = Plasma concentration in CE-2 chow diet-fed golden Syrian hamster at 100 mg/kg, po after 3 hrs by HPLC-LC-MS/MS method; assay type: ADME, organism-based, Mesocricetus auratus; procedure, shortened: as §1
Hamster [3] = assay: Hypolipidemic effect in Bio F1B hamster fed with high fat and cholesterol diet assessed as total cholesterol level at 30 mg/kg, po relative to control; assay type: functional, Cricetinae
Hamster [4] = assay: Effect in lipid profiles in Bio F1B hamster fed with high fat and cholesterol diet assessed as triglyceride level at 10 mg/kg, po relative to control; assay type: organism-based; conditions: cricetinae, in vivo
Hamster [5] = assay: Increase in ABCG8 gene expression in Bio F1B hamster intestine at 30 mg/kg, po; assay type: functional, Cricetinae
Procedure, shortened: (§2)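 Bio F1B hamsters were fed a high-fat, high-cholesterol diet and dosed orally. Gene expression was measured in intestine (ABCA1, ABCG5, ABCG8) and in peripheral blood (ABCA1).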

Hamster [6] = assay: Increase in ABCG5 gene expression in Bio F1B hamster intestine at 100 mg/kg, po; assay type: functional, Cricetinae; procedure, shortened: as §2
[7] = Plasma concentration in CE-2 chow diet-fed golden Syrian hamster assessed as 4-(4-(1,1,1,3,3,3-Hexafluoro-2-hydroxypropan-2-yl)-2,6-di-n-propylphenoxy)-butanoic acid level at 100 mg/kg, po after 2 hrs by HPLC-LC-MS/MS method; assay type: ADME, organism-based, Mesocricetus auratus; conditions: in vivo; procedure, shortened: as §1
Hamster [8] = assay: Increase in ABCA1 gene expression in Bio F1B hamster peripheral blood at 30 mg/kg, po; assay type: functional, Cricetinae; procedure, shortened: as §2
Hamster [9] = assay: Increase in ABCG8 gene expression in Bio F1B hamster intestine at 100 mg/kg, po; assay type: functional, Cricetinae; procedure, shortened: as §2
Hamster [10] = assay: Hypolipidemic effect in Bio F1B hamster fed with high fat and cholesterol diet assessed as LDL-cholesterol level at 30 mg/kg, po relative to control; assay type: functional, Cricetinae
Hamster [11] = assay: Increase in ABCG8 gene expression in Bio F1B hamster intestine at 10 mg/kg, po; assay type: functional, Cricetinae
Hamster [12] = assay: Hypolipidemic effect in Bio F1B hamster fed with high fat and cholesterol diet assessed as lipid-accumulation area in aortic arch at 10 mg/kg, po relative to control; assay type: functional, Cricetinae
Hamster [13] = assay: Increase in ABCA1 gene expression in Bio F1B hamster intestine at 10 mg/kg, po; assay type: functional, Cricetinae
Hamster [14] = assay: Hypolipidemic effect in Bio F1B hamster fed with high fat and cholesterol diet assessed as lipid-accumulation area in aortic arch at 30 mg/kg, po relative to control; assay type: functional, Cricetinae

Compound: CCCc1cc(C(O)(C(F)(F)F)C(F)(F)F)cc(CCC)c1OCCCCN1C(=O)NC(C)(c2ccc(OC(C)C)cc2)C1=O (centres undefined)
- concentration at 8 h [1]: 420 nM
- concentration at 3 h [2]: 290 nM
- Activity (Hamster [3]): 96%
- Activity (Hamster [4]): 97%
- fold change (FC) (Hamster [5]): 1.4
- fold change (FC) (Hamster [6]): 1.3
- Cp [7]: 375 ng/mL
- fold change (FC) (Hamster [8]): 0.8
- fold change (FC) (Hamster [9]): 1.3
- Activity (Hamster [10]): 91%
- fold change (FC) (Hamster [11]): 1.3
- Activity (Hamster [12]): 86%
- fold change (FC) (Hamster [13]): 2.1
- Activity (Hamster [14]): 84%
